ABCB1 inh: inhibitors of human ABCB1 transporter, ABCG2 counter-screen; P08183; CCRF-Adr cells, JC-1 efflux, flow cytometry; inhibition, % at 6.6 µM; 0.067% of 190,000 active; AID 1326; in the data active means inhibition above about 40%;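 further: 0% = vehicle and 100% = reference inhibitor; higher value means more JC-1 retained so stronger ABCB1 efflux block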
L major viab: Leishmania major promastigote growth inhibition | inhibition, % at 10 µM | 9% of 200,000 active | Leishmania major promastigotes, resazurin fluorescence viability | AID 1063; in the data active means inhibition above about 50%;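 further: promastigotes grown with compound for 44 hours at 28 °C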
WT yeast gro inh: growth inhibition of WT yeast, mitochondrial fusion screen; mitochondrial fusion phenotypic screen, WT strain; inhibition, % at 10 µM; 2.1% of 190,000 active; in the data active means inhibition above about 58%; tested in S. cerevisiae
RAM inhibit: blocks the yeast RAM network | S. cerevisiae dse1pr::URA3 reporter, 5-FOA growth OD615, 2 d; analog-sensitive cbk1-as2 kinase mutant strain | inhibition, % at 50 µM | 1.8% of 190,000 active | AID 868;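 active means inhibition above a set limit, 3 SD over mean compound inhibition, cut at about 8.4% in these data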;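 further: 0% = DMSO-only wells with no growth and 100% = 10 µM 1-NA-PP1 full growth; inhibition rescues growth on 5-FOA so higher OD means more RAM inhibition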
ABCG2 inh: inhibitors of human ABCG2 transporter, ABCB1 counter-screen; Q9UNQ0; IgMXP3 cells, JC-1 efflux, flow cytometry; inhibition, % at 6.6 µM; 0.1% of 190,000 active; AID 1325;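 active means inhibition above 80%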;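 further: 0% = DMSO and 100% = nicardipine control wells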
Target sequence (Q9UNQ0 whole entry, looked up): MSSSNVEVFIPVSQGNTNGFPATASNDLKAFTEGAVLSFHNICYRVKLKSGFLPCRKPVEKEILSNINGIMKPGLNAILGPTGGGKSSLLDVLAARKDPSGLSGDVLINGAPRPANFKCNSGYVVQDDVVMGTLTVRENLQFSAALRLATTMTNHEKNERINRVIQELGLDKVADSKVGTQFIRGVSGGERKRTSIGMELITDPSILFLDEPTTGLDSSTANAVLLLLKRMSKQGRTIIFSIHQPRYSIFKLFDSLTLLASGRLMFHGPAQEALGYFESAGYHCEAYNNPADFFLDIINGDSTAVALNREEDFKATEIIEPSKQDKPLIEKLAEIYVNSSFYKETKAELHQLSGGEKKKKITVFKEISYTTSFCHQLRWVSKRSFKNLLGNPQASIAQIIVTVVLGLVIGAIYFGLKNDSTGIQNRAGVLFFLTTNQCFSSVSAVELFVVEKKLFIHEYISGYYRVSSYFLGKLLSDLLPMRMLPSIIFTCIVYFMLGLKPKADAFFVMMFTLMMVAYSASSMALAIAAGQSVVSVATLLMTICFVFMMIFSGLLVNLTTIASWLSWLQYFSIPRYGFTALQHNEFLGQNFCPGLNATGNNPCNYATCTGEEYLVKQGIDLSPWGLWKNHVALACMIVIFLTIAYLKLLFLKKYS
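Test system: ABCG2 IgMXP3 and barcoded ABCB1 CCRF-Adr cell mix; Schedule: cells with compound and JC-1, 10 min at 25 °C, rotating, no wash; Technique: flow cytometry of retained JC-1 fluorescence; Measure: % inhibition of efflux relative to nicardipine and DMSO; Controls: nicardipine high and DMSO low controls.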
The depositor's hits bear a star. The list is not random: actives were taken first. Their share in the collection is about 12%.

SMILES	ABCB1 inh	L major viab	WT yeast gro inh	RAM inhibit	ABCG2 inh
O=C(c1ccccc1)c1sc(N2CCOCC2)nc1-c1ccccc1	-0.2	-3.1	0.2	0.0	0.0
Cc1cc(=O)oc(C)c1C(=O)Nc1ccc2nsnc2c1	-0.3	-7.9	94.1*	2.1	-2.4
CCOC(=O)c1c(NC(=S)Nc2ccccc2)sc2c1CC(C)(C)SC2	-0.8	7.8	8.8	3.5	-7.3
CCOc1ccc(-c2csc(NC(=O)c3ccc(S(=O)(=O)N4CCc5ccccc5C4)cc3)n2)cc1	0.0	5.1	-23.4	6.2	-0.1
C=CCNC(=S)NCCCCC1NC(=S)N(CC=C)C1=O (stereo not given)	-0.9	-3.9	5.9	0.3	-3.8
Cc1ccc(S(=O)(=O)N/N=C/c2cccc([N+](=O)[O-])c2)cc1	0.0	-0.6	0.5	-0.1	-1.6
CC(C)(C)NC(=O)C(c1ccc(F)cc1)N(Cc1ccccc1Cl)C(=O)c1ccn[nH]1 (stereo not given)	1.2	6.5	0.7	2.6	2.6
CC(C)OCCCn1c(=NC(=O)c2ccncc2)c(C#N)cc2c(=O)n3ccccc3nc21	0.7	34.4	3.2	0.9	4.0
CCCn1c2c(c(O)c(C(=O)Nc3ccc(OC)cc3)c1=O)CCCC2	0.3	19.5	6.8	9.2*	3.5
CCCNC(=S)N1CCC(C(=O)c2ccc3c(c2)OCCO3)CC1	0.5	2.9	18.0	1.3	13.9
Cc1ccc(Oc2ccc(OCC(=O)NC(CC(C)C)C(=O)O)cc2)cc1 (stereo not given)	1.0	-1.5	-5.5	0.2	3.2
CCOC(=O)c1c(C)[nH]c(C)c1C(=O)COC(=O)c1cccc(S(=O)(=O)N(CC)CC)c1	2.6	98.5*	-14.6	3.8	13.7
Cc1ccc(N2CCN(C(=O)N3CCCC3)CC2)cc1Cl	-1.9	-4.9	-3.8	2.7	0.1
Cc1ccc(C)n1NC(=O)c1ccccc1Cl	1.3	2.7	2.1	0.8	4.6
COC(=O)\C(C(C)=O)=C(/C=C/C=C/C=C/N(C)C)N(C)C	-0.1	-2.4	5.6	1.2	-0.2
Cc1cccc(N2CCN(C(=O)c3cc(C)oc3C)CC2C)c1 (stereo not given)	0.6	56.0*	12.5	0.8	1.2
COc1ccccc1NC(=O)c1ccc2snnc2c1	0.6	98.6*	14.5	1.0	3.4
Cc1nc2ccc(NC(=O)c3ccc([N+](=O)[O-])cc3[N+](=O)[O-])cc2s1	0.1	99.6*	22.2	3.3	1.8
Cc1ccc(CNC(=O)C(=O)NCC2OCCN2C(=O)c2cccs2)cc1 (stereo not given)	0.2	-2.8	-8.7	9.5*	-5.6
Cc1nc2cc(-c3cccc(F)c3)nn2c(C)c1CCC(=O)NC(C)CCc1ccco1 (stereo not given)	0.5	99.8*	13.4	3.3	3.0
CN(C)CCNC(=O)c1cc2sc3ccccc3c2s1	1.4	83.9*	1.1	-0.1	9.5
N#CCCN(Cc1cccnc1)C(=O)c1sc2cc(F)ccc2c1Cl	0.7	41.0	-1.1	1.2	4.2
Cn1cc(CN2CCCC(C(=O)c3cc(F)ccc3F)C2)c2ccccc21 (stereo not given)	1.3	87.9*	16.9	1.6	7.6
CN(C)c1ccc(N/C(N)=N/c2nc(C(F)(F)F)cc(C(F)(F)F)n2)cc1	0.1	20.3	0.1	0.1	0.3
CCN(CC)S(=O)(=O)c1cccc(NC(=O)c2cncc(Br)c2)c1	0.9	98.9*	23.9	0.3	4.2
SMILES	ABCB1 inh	L major viab	WT yeast gro inh	RAM inhibit	ABCG2 inh
Cc1ccc(S(=O)(=O)N2CCN(CC(=O)N/N=C/C=C/c3ccccc3)CC2)cc1	1.4	1.7	-3.0	1.5	3.3
O=[N+]([O-])c1ccc(Nc2nc(NC3CCCCC3)nc(N3CCCC3)n2)cc1	0.4	98.3*	76.6*	6.9	3.9
O=C(Oc1ccc(Br)cc1C(=S)N1CCCC1)c1ccccc1Cl	1.3	3.6	50.9	7.6	6.7
Cc1ccc(Cn2nnc3c(=O)n(CC(=O)c4ccccc4)cnc32)cc1	-1.1	-2.7	7.5	2.9	0.5
CCOC(=O)c1sc(-c2ccccc2)cc1NC(=O)Nc1ccc([N+](=O)[O-])cc1	-1.5	84.9*	0.3	7.1	-10.8
N#CCN1CCC(c2cc(-c3ccco3)n[nH]2)CC1	-0.3	5.9	-6.3	1.0	6.5
COc1cccc(Nc2ncnc3ccccc23)c1	0.0	61.9*	0.5	0.7	0.7
Cc1ccc(C(=O)C(C)OC(=O)c2n[nH]c(=O)c3ccccc23)cc1 (stereo not given)	1.0	0.7	2.4	0.1	19.5
O=C(NCc1nc2ccccc2[nH]1)C1=C[C@@H](c2ccc(Br)cc2)C[C@@H](OCc2ccc(CO)cc2)O1	4.9	78.0*	16.3	-0.8	5.8
CCN1/C(=C\c2ccc3cc(C)ccc3[n+]2CC)Sc2cc(C)c(C)cc21	4.5	100.4*	88.3*	-0.6	35.8
CCN1C(=O)C(CC(=O)Nc2ccc(OC)cc2)N(Cc2ccco2)C1=S (stereo not given)	0.6	2.7	15.3	2.8	1.2
Cc1c(C(=O)Nc2nnc(SCc3ccccc3Cl)s2)cccc1[N+](=O)[O-]	0.7	74.1*	5.9	1.2	16.9
CCOC(=O)C(C)CC(C)C(=O)N1CCOCCOCCN(C(=O)C(C)CC(C)C(=O)OCC)CCOCC1 (stereo not given)	0.5	-5.2	23.9	1.5	2.6
CC(=O)Nc1ccc(Nc2cc(C)nc3c(-c4ccc(Cl)cc4)cnn23)cc1	8.4	79.1*	21.1	3.1	21.4
Fc1ccc(NC(=S)N2CCn3cccc3C2c2cccnc2)cc1 (stereo not given)	0.1	91.1*	-6.4	0.4	0.4
CC[n+]1c(/C=C/c2ccc(N(C)C)cc2)ccc2ccccc21	-0.4	100.4*	88.7	4.6	-15.4
Cc1cc(C(F)F)n2ncc(C(=O)N3CCc4ccccc4C3)c2n1	0.7	-4.7	-8.8	-0.3	40.1
CCCN1CCN(c2ncnc3c2nnn3Cc2ccccc2)CC1	0.5	97.3*	-6.7	-0.8	-0.1
O=c1c(S(=O)(=O)c2ccc(Cl)cc2)cn(Cc2ccccc2F)c2ccc(F)cc12	0.0	13.0	-10.2	4.7	-0.5
Cc1ccc(NC(=S)NCCc2ccccc2)nc1	1.0	-7.0	-2.9	1.3	13.7
COc1ccccc1NC(=O)COC(=O)/C=C/c1ccccc1[N+](=O)[O-]	0.2	-1.8	7.5	2.9	0.0
CN=c1scc(C)n1/N=C/c1ccc(O)cc1O	-0.1	58.2*	7.2	1.6	5.4
CN(C(=O)c1cccs1)c1ccc(OCC(=O)N2CCC(C(N)=O)CC2)cc1	-0.2	-4.1	-0.1	1.7	0.3
CCOc1ccc(Cl)cc1/C=N/NC(=O)c1ccccc1	1.5	-4.3	-7.6	2.4	19.3
COC(=O)C1=C(N)N(c2ccccc2F)C2=C(C(=O)CC(C)(C)C2)C1c1ccc(OC)c(OC)c1 (stereo not given)	2.0	0.8	-9.7	3.0	2.2
O=C(Nc1nc(SCc2ccc(F)cc2)ns1)c1ccco1	-0.1	-9.4	68.5*	5.7	-0.2
CCOC(=O)c1c(C)[nH]c(C)c1C(=O)COC(=O)c1ccc(OC)cc1	0.8	-1.8	14.9	2.3	9.1

Assay outcomes from PubChem.
